Source: PubChem BioAssay
TRPC6 activator – mouse TRPC6 channel activators, primary screen, cell-based, HEK293, membrane potential dye; Short transient receptor potential channel 6 (Mus musculus), Q61143; HEK293-TRPC6 membrane potential dye fluorescence; active compounds read high; B-score at 10 µM; actives 0.13% (n = 310,000); AID 2550, 2010;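 active = B-score of the integrated fluorescence ratio above library mean plus 3 SD, and starting fluorescence ratio within library mean plus 5 SD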;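 note: higher score means more depolarization so channel activation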
Target sequence (Q61143 whole entry, looked up): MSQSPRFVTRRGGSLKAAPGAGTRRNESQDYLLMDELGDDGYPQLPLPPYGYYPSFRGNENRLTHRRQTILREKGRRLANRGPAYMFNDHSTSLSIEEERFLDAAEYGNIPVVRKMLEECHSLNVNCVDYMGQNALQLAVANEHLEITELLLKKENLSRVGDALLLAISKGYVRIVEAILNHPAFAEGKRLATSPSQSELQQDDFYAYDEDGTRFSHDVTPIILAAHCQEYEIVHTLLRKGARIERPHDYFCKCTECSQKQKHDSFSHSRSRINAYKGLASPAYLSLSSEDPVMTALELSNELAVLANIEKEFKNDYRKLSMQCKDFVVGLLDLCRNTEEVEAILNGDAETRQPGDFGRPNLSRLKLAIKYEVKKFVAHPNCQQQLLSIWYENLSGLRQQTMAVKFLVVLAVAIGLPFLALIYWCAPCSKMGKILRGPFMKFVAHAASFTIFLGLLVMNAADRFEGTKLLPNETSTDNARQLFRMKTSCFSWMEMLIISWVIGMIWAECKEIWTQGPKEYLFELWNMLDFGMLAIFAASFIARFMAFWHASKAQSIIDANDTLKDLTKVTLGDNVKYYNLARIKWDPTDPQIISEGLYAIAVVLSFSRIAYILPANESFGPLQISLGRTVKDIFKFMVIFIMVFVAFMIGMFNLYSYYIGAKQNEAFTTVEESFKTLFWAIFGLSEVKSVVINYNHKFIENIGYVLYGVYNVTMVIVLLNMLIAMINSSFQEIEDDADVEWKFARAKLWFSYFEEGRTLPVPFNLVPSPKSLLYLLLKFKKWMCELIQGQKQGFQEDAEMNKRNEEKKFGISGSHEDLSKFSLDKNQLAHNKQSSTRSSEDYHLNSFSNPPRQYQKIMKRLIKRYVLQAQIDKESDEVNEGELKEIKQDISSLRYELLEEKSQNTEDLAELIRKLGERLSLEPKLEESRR
TRPC4 act – activators of mouse TRPC4 channel, primary screen, Fluo4 calcium, HEK293 TRPC4beta/mu-opioid cells; Short transient receptor potential channel 4 (Mus musculus), Q9QUQ5; Fluo4 calcium fluorescence; active compounds read high; B-score at 10 µM; actives 0.49% (n = 310,000); AID 2237, 2010;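 active = B-score above 5 SD of library B-scores, and initial fluorescence ratio not above library mean plus 5 SD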;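 note: positive B-score marks a calcium rise read as TRPC4 activation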
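Technique: kinetic Fluo4 calcium fluorescence; Test system: TRPC4beta and mu-opioid receptor HEK293 stable cells; Measure: B-scored integrated calcium fluorescence ratio; Benchmarks: low control buffer alone, high control maximal DAMGO; Schedule: 45 min room-temperature Fluo4 loading, 110 s read.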
TRPC4 PAM – positive allosteric modulators of TRPC4, primary screen, cell-based, mouse TRPC4beta, HEK293 mu-opioid, Fluo-4 calcium; Short transient receptor potential channel 4 (Mus musculus), Q9QUQ5; DAMGO EC20, Fluo-4 Ca2+ flux; active compounds read high; B-score at 10 µM; actives 0.42% (n = 310,000); AID 2227, 2009;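 active = B-score of calcium response area above 5 SD of library B-scores, with initial fluorescence ratio within 5 SD of library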
TRPC6 inh – mouse TRPC6 channel inhibitors, primary screen, cell-based, HEK293, membrane potential dye; ACh-evoked depolarization; active compounds read low; B-score at 10 µM; actives 1.1% (n = 310,000); AID 2553, 2010;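 active = B-score under library mean minus 3 SD, initial fluorescence not abnormally high, positive integrated signal ratio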;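 note: B-score derived from integrated fluorescence ratio over the kinetic read; more negative B-score means stronger inhibition of depolarization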
TRPC4 block – inhibitors of mouse TRPC4 channel, primary screen, Fluo4 calcium, HEK293 TRPC4beta/mu-opioid cells. Short transient receptor potential channel 4 (Mus musculus), Q9QUQ5. DAMGO-evoked Fluo4 calcium flux; active compounds read low. B-score at 10 µM. actives 0.39% (n = 300,000). AID 2247, 2010;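 active = B-score over 3 SD under the library average, no early fluorescence shift, positive overall ratio signal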
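Assay system: Stable TRPC4beta/mu-opioid receptor HEK293 cells | Reagent: DAMGO in two steps, submaximal then maximal | Compound dosing: Single concentration per test compound | Signal: Fluo4 Ca2+ flux fluorescence | Evaluation: Per-well B score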
A number is an active result. Hits are enriched below; roughly 2.3% of the tested compounds scored in any of these assays.

How did Cc1cc(Cl)c(OCCn2ccnc2)c(Br)c1 do in these assays?
TRPC6 activator: inactive; TRPC4 act: inactive; TRPC4 PAM: inactive; TRPC6 inh: inactive; TRPC4 block: inactive

Results for O=C(Nc1ccc(F)cc1F)c1ccco1 ?
TRPC6 activator: inactive; TRPC4 act: 70; TRPC4 PAM: inactive; TRPC6 inh: inactive; TRPC4 block: inactive

What do the screens show for `COc1ccc(N2CCN(C(=O)c3ccc(N(C)S(=O)(=O)c4ccc(C)cc4)cc3)CC2)cc1`?
TRPC6 activator: inactive; TRPC4 act: 44; TRPC4 PAM: 38; TRPC6 inh: inactive; TRPC4 block: inactive

Results for CC(C)c1ccccc1OCCCCCN1CCOCC1 ?
TRPC6 activator: inactive; TRPC4 act: inactive; TRPC4 PAM: 13; TRPC6 inh: inactive; TRPC4 block: inactive

Results for COc1ccc(-c2csc(NCc3ccco3)n2)cc1C ?
TRPC6 activator: inactive; TRPC4 act: inactive; TRPC4 PAM: inactive; TRPC6 inh: inactive; TRPC4 block: inactive

What do the screens show for `COc1ccc(F)cc1CN1CCN(C(=O)CCC(=O)Nc2nnc(C(C)C)s2)CC1`?
TRPC6 activator: inactive; TRPC4 act: 69; TRPC4 PAM: inactive; TRPC6 inh: inactive; TRPC4 block: inactive

Results for CN(C)CCCN(C(=O)c1ccc(S(=O)(=O)N2CCCC2)cc1)c1nc2c(F)cc(F)cc2s1 ?
TRPC6 activator: inactive; TRPC4 act: inactive; TRPC4 PAM: inactive; TRPC6 inh: inactive; TRPC4 block: -9

What do the screens show for `CCC(C)(C)C1CCC2(CC1)NC(=O)N(CC(=O)N(C)Cc1ccc(OC(F)F)cc1)C2=O` (centres undefined)?
TRPC6 activator: inactive; TRPC4 act: inactive; TRPC4 PAM: inactive; TRPC6 inh: inactive; TRPC4 block: inactive

How did Cc1nc(C(=O)Nc2ccc(F)cc2)nn1-c1ccc([N+](=O)[O-])cc1 do in these assays?
TRPC6 activator: inactive; TRPC4 act: inactive; TRPC4 PAM: inactive; TRPC6 inh: inactive; TRPC4 block: inactive

What do the screens show for `CCCOc1ccc(/C=N/NC(=O)c2ccc3c(c2)OCO3)c(OCCC)c1`?
TRPC6 activator: inactive; TRPC4 act: inactive; TRPC4 PAM: inactive; TRPC6 inh: inactive; TRPC4 block: inactive

How did CCCOc1cc(N(CC)CC)ccc1/C=C(/C#N)c1nc2ccc(C)cc2[nH]1 do in these assays?
TRPC6 activator: inactive; TRPC4 act: inactive; TRPC4 PAM: inactive; TRPC6 inh: inactive; TRPC4 block: inactive

What do the screens show for `O=C(COC(=O)c1ccccc1-n1cnnn1)c1ccc(F)cc1`?
TRPC6 activator: inactive; TRPC4 act: inactive; TRPC4 PAM: inactive; TRPC6 inh: inactive; TRPC4 block: inactive

Results for COC(=O)c1ccc(OCC(O)CN2CCc3cc(OC)c(OC)cc3C2c2ccccc2)cc1 (centres undefined) ?
TRPC6 activator: inactive; TRPC4 act: inactive; TRPC4 PAM: 11; TRPC6 inh: inactive; TRPC4 block: inactive

What do the screens show for `Cc1cc(OCC(O)CN)ccc1Cl` (centres undefined)?
TRPC6 activator: inactive; TRPC4 act: 143; TRPC4 PAM: inactive; TRPC6 inh: inactive; TRPC4 block: inactive

What do the screens show for `CCOC(=O)N1CCN(C2=Nc3cccc4cccc2c34)CC1`?
TRPC6 activator: inactive; TRPC4 act: inactive; TRPC4 PAM: inactive; TRPC6 inh: -7.4; TRPC4 block: inactive

How did O=C(NCCOC12CC3CC(CC(C3)C1)C2)c1cccc(Br)c1 do in these assays?
TRPC6 activator: inactive; TRPC4 act: inactive; TRPC4 PAM: inactive; TRPC6 inh: inactive; TRPC4 block: inactive

Results for CN(C)CCCNc1ncnc2c1cnn2-c1ccccc1 ?
TRPC6 activator: inactive; TRPC4 act: inactive; TRPC4 PAM: 25; TRPC6 inh: inactive; TRPC4 block: inactive

How did COc1cc(/C=N/NC(=O)c2cccc(C)c2)ccc1OCC(=O)Nc1ccccc1 do in these assays?
TRPC6 activator: inactive; TRPC4 act: inactive; TRPC4 PAM: inactive; TRPC6 inh: inactive; TRPC4 block: inactive

What do the screens show for `Cc1nc2ccccn2c1C(=O)NC1CCCc2ccccc21` (centres undefined)?
TRPC6 activator: inactive; TRPC4 act: inactive; TRPC4 PAM: inactive; TRPC6 inh: inactive; TRPC4 block: inactive

Results for c1cnc(N2CCN(c3cnccn3)CC2)nc1 ?
TRPC6 activator: inactive; TRPC4 act: inactive; TRPC4 PAM: 28; TRPC6 inh: inactive; TRPC4 block: inactive

Results for O=C(OCC(=O)N1CCCc2ccccc21)c1ccc(F)c(S(=O)(=O)N2CCOCC2)c1 ?
TRPC6 activator: inactive; TRPC4 act: inactive; TRPC4 PAM: inactive; TRPC6 inh: inactive; TRPC4 block: inactive

How did CCOC(=O)C1(CCOc2ccccc2)CCN(Cc2ccncc2)CC1 do in these assays?
TRPC6 activator: inactive; TRPC4 act: inactive; TRPC4 PAM: inactive; TRPC6 inh: inactive; TRPC4 block: inactive

How did Cc1cc(C)n(C(=O)/C(C#N)=N\Nc2ccccc2[N+](=O)[O-])n1 do in these assays?
TRPC6 activator: inactive; TRPC4 act: inactive; TRPC4 PAM: inactive; TRPC6 inh: inactive; TRPC4 block: inactive

Results for C#CCOCCOCCOCCNc1nc(N2CCN(C(=O)C([C@@H](C)CC)n3cc(C(N)COC(=O)C(F)(F)F)nn3)CC2)nc(N2CCN(C(=O)[C@H](Cc3cc4ccccc4[nH]3)n3cc(C(N)CO)nn3)CC2)n1 (some centres undefined) ?
TRPC6 activator: inactive; TRPC4 act: 57; TRPC4 PAM: inactive; TRPC6 inh: inactive; TRPC4 block: -6

Results for Cc1ccc(CNC(=O)C2CCCN(Cc3cnn(-c4ccccc4)c3-n3cccc3)C2)cc1 (centres undefined) ?
TRPC6 activator: inactive; TRPC4 act: 95; TRPC4 PAM: inactive; TRPC6 inh: inactive; TRPC4 block: inactive

How did CCC(=O)N1CCc2cc(S(=O)(=O)NCCN3CCCCC3CC)ccc21 (centres undefined) do in these assays?
TRPC6 activator: inactive; TRPC4 act: inactive; TRPC4 PAM: inactive; TRPC6 inh: inactive; TRPC4 block: -9

How did CN(CC(=O)Nc1sc2c(c1C#N)CCCCC2)Cc1nc2ccccc2c(=O)[nH]1 do in these assays?
TRPC6 activator: inactive; TRPC4 act: inactive; TRPC4 PAM: 16; TRPC6 inh: inactive; TRPC4 block: inactive

How did CCc1nnc(NC(=O)CSc2nnc(CCc3nc4ccccc4[nH]3)n2C)s1 do in these assays?
TRPC6 activator: inactive; TRPC4 act: inactive; TRPC4 PAM: inactive; TRPC6 inh: inactive; TRPC4 block: inactive

Results for Cc1cc(Nc2ccc(C)c(C)c2)c2ccccc2n1 ?
TRPC6 activator: inactive; TRPC4 act: inactive; TRPC4 PAM: inactive; TRPC6 inh: inactive; TRPC4 block: -6

How did COc1cc(OC)cc(C(=O)NC(=S)NNC(=O)Cc2cccs2)c1 do in these assays?
TRPC6 activator: inactive; TRPC4 act: 147; TRPC4 PAM: inactive; TRPC6 inh: inactive; TRPC4 block: inactive
